Source: ChEMBL document CHEMBL1137710, “Synthesis and in vitro antitumor activity of new quinoxaline derivatives” (2009)

Columns and labels:
Assay type in all cases: functional
NCI-H460 = test: Anticancer activity against human NCI-H460 cells assessed as cell growth at 100 uM after 48 hrs by sulforhodamine B assay; details: NCI-H460, 48 h, read-out: Activity
MCF7 [1] = test: Anticancer activity against human MCF7 cells assessed as cell growth at 100 uM after 48 hrs by sulforhodamine B assay; details: MCF7, 48 h, read-out: Activity
SF-268 [2] = test: Anticancer activity against human SF268 cells assessed as cell growth at 100 uM after 48 hrs by sulforhodamine B assay; details: SF-268, 48 h, read-out: Activity
[3] = Growth inhibition of human […] cells after 48 hrs by sulforhodamine B assay; details: for TGI: read-out: pTGI (converted)
Procedure, shortened: (§1)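 NCI 60-human-tumor-cell-line panel, with compounds tested over a 5-log dose range. Values are taken from dose-response curves as log10 molar concentrations: GI50 is 50% net growth inhibition, TGI is total growth inhibition, and LC50 is 50% net cell death.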

SR = test: Growth inhibition of human SR cells after 48 hrs by sulforhodamine B assay; details: for TGI: read-out: pTGI (converted)
Procedure, shortened: (§2)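 Run in the NCI 60-human-tumour-cell-line panel, tested over a 5-log dose range. Dose–response curves gave three values per cell line, each as a log10 molar concentration: GI50 (50% inhibition of net cell growth), TGI (total inhibition of net growth) and LC50 (50% net cell death). The mean graph midpoint is the arithmetic mean over all lines, with insensitive lines entered at the highest concentration tested.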

A549 = test: Growth inhibition of human A549 cells after 48 hrs by sulforhodamine B assay; details: A549, 48 h; for TGI: read-out: pTGI (converted); procedure, shortened: as §1
NCI-H23 = test: Growth inhibition of human NCI-H23 cells after 48 hrs by sulforhodamine B assay; details: NCI-H23, 48 h; for TGI: read-out: pTGI (converted); procedure, shortened: as §1
NCI-H322M = test: Growth inhibition of human NCI-H322M cells after 48 hrs by sulforhodamine B assay; details: for TGI: read-out: pTGI (converted); procedure, shortened: as §1
COLO 205 = test: Growth inhibition of human COLO205 cells after 48 hrs by sulforhodamine B assay; details: COLO 205, 48 h; for TGI: read-out: pTGI (converted); procedure, shortened: as §1
HCT-116 = test: Growth inhibition of human HCT116 cells after 48 hrs by sulforhodamine B assay; details: HCT-116, 48 h; for TGI: read-out: pTGI (converted); procedure, shortened: as §1
SW-620 = test: Growth inhibition of human SW620 cells after 48 hrs by sulforhodamine B assay; details: SW-620, 48 h; for CC50: read-out: pLC50 (the source's name) (converted); for TGI: read-out: pTGI (converted); procedure, shortened: as §2
SF-268 [4] = test: Growth inhibition of human SF268 cells after 48 hrs by sulforhodamine B assay; details: SF-268, 48 h; for TGI: read-out: pTGI (converted); procedure, shortened: as §1
SF-295 = test: Growth inhibition of human SF295 cells after 48 hrs by sulforhodamine B assay; details: SF-295, 48 h; for TGI: read-out: pTGI (converted); procedure, shortened: as §1
SNB-19 = test: Growth inhibition of human SNB19 cells after 48 hrs by sulforhodamine B assay; details: SNB-19, 48 h; for TGI: read-out: pTGI (converted); procedure, shortened: as §2
U-251 = test: Growth inhibition of human U251 cells after 48 hrs by sulforhodamine B assay; details: U-251, 48 h; procedure, shortened: as §2
LOX IMVI = test: Growth inhibition of human LOXIMVI cells after 48 hrs by sulforhodamine B assay; procedure, shortened: as §1
SK-MEL-2 = test: Growth inhibition of human SK-MEL-2 cells after 48 hrs by sulforhodamine B assay; details: SK-MEL-2, 48 h; for CC50: read-out: pLC50 (the source's name) (converted); for TGI: read-out: pTGI (converted); procedure, shortened: as §1
SK-MEL-28 = test: Growth inhibition of human SK-MEL-28 cells after 48 hrs by sulforhodamine B assay; details: SK-MEL-28, 48 h; for CC50: read-out: pLC50 (the source's name) (converted); for TGI: read-out: pTGI (converted); procedure, shortened: as §1
SK-MEL-5 = test: Growth inhibition of human SK-MEL-5 cells after 48 hrs by sulforhodamine B assay; details: SK-MEL-5, 48 h; for CC50: read-out: pLC50 (the source's name) (converted); for TGI: read-out: pTGI (converted); procedure, shortened: as §1
UACC-257 = test: Growth inhibition of human UACC257 cells after 48 hrs by sulforhodamine B assay; details: UACC-257, 48 h; for CC50: read-out: pLC50 (the source's name) (converted); for TGI: read-out: pTGI (converted); procedure, shortened: as §2
IGROV-1 = test: Growth inhibition of human IGROV1 cells after 48 hrs by sulforhodamine B assay; details: IGROV-1, 48 h; for CC50: read-out: pLC50 (the source's name) (converted); for TGI: read-out: pTGI (converted); procedure, shortened: as §1
OVCAR-5 = test: Growth inhibition of human OVCAR5 cells after 48 hrs by sulforhodamine B assay; details: OVCAR-5, 48 h; for CC50: read-out: pLC50 (the source's name) (converted); for TGI: read-out: pTGI (converted); procedure, shortened: as §1
OVCAR-8 = test: Growth inhibition of human OVCAR8 cells after 48 hrs by sulforhodamine B assay; details: OVCAR-8, 48 h; for CC50: read-out: pLC50 (the source's name) (converted); for TGI: read-out: pTGI (converted); procedure, shortened: as §1
RXF 393 = test: Growth inhibition of human RXF393 cells after 48 hrs by sulforhodamine B assay; details: RXF 393, 48 h; for CC50: read-out: pLC50 (the source's name) (converted); for TGI: read-out: pTGI (converted); procedure, shortened: as §1
PC-3 = test: Growth inhibition of human PC3 cells after 48 hrs by sulforhodamine B assay; details: PC-3, 48 h; for CC50: read-out: pLC50 (the source's name) (converted); for TGI: read-out: pTGI (converted); procedure, shortened: as §1
DU-145 = test: Growth inhibition of human DU145 cells after 48 hrs by sulforhodamine B assay; details: DU-145, 48 h; for CC50: read-out: pLC50 (the source's name) (converted); for TGI: read-out: pTGI (converted); procedure, shortened: as §1
[5] = Growth inhibition of human Hs 578T cells after 48 hrs by sulforhodamine B assay; details: for CC50: read-out: pLC50 (the source's name) (converted); for TGI: read-out: pTGI (converted); procedure, shortened: as §1
MDA-MB-435 = test: Growth inhibition of human MDA-MB-435 cells after 48 hrs by sulforhodamine B assay; details: MDA-MB-435, 48 h; for CC50: read-out: pLC50 (the source's name) (converted); for TGI: read-out: pTGI (converted); procedure, shortened: as §1
MCF7 [6] = test: Growth inhibition of human MCF7 cells after 48 hrs by sulforhodamine B assay; details: MCF7, 48 h; for CC50: read-out: pLC50 (the source's name) (converted); for TGI: read-out: pTGI (converted); procedure, shortened: as §1

## Nc1cc(N)c2nc(-c3ccccc3)c(NCc3ccc(Cl)c(Cl)c3)nc2c1
NCI-H460
  growth at 100 µM: 0%
MCF7 [1]
  growth at 100 µM: 0%
SF-268 [2]
  growth at 100 µM: 0%
[3]
  GI50: 1.66 µM
  LC50: 8.32 µM
  TGI: 3.72 µM
SR
  GI50: 1.62 µM
  LC50 (concentration giving 50% net cell death): > 100 µM
  TGI: 6.03 µM
A549
  GI50: 10.7 µM
  LC50: 69.2 µM
  TGI: 27.5 µM
NCI-H23
  GI50: 14.1 µM
  LC50 (50% net cell kill concentration): 55 µM
  TGI: 27.5 µM
NCI-H322M
  GI50: 13.5 µM
  LC50: 69.2 µM
  TGI: 30.2 µM
COLO 205
  GI50: 17 µM
  LC50 (50% net cell kill): 66.1 µM
  TGI: 33.9 µM
HCT-116
  GI50: 11.5 µM
  LC50 (concentration causing 50% net cell death): 50.1 µM
  TGI: 24 µM
SW-620
  GI50: 3.24 µM
  CC50: > 100 µM
  TGI: 9.77 µM
SF-268 [4]
  GI50: 20 µM
  LC50: > 100 µM
  TGI: 55 µM
SF-295
  GI50: 15.5 µM
  LC50 (50% net cell kill): 89.1 µM
  TGI: 37.2 µM
SNB-19
  GI50: 22.4 µM
  LC50: > 100 µM
  TGI: 51.3 µM
U-251
  GI50: 2.09 µM
  LC50 (50% net cell kill): > 100 µM
LOX IMVI
  GI50: 2.14 µM
SK-MEL-2
  GI50: 1.91 µM
  CC50: 9.55 µM
  TGI: 4.27 µM
SK-MEL-28
  GI50: 18.6 µM
  CC50: 93.3 µM
  TGI: 41.7 µM
SK-MEL-5
  GI50: 3.47 µM
  CC50: 34.7 µM
  TGI: 10.7 µM
UACC-257
  GI50: 4.57 µM
  CC50: 43.7 µM
  TGI: 15.8 µM
IGROV-1
  GI50: 1.95 µM
  CC50: 29.5 µM
  TGI: 5.89 µM
OVCAR-5
  GI50: 24 µM
  CC50: 69.2 µM
  TGI: 40.7 µM
OVCAR-8
  GI50: 3.39 µM
  CC50: > 100 µM
  TGI: 13.5 µM
RXF 393
  GI50: 3.09 µM
  CC50: > 100 µM
  TGI: 17 µM
PC-3
  GI50: 1.74 µM
  CC50: 19.1 µM
  TGI: 5.13 µM
DU-145
  GI50: 16.2 µM
  CC50: 69.2 µM
  TGI: 33.1 µM
[5]
  GI50: 5.89 µM
  CC50: > 100 µM
  TGI: 46.8 µM
MDA-MB-435
  GI50: 2.75 µM
  CC50: 52.5 µM
  TGI: 7.59 µM
MCF7 [6]
  GI50: 12.3 µM
  CC50: > 100 µM
  TGI: 53.7 µM

## Nc1cc(N)c2nc(-c3ccccc3)c(Sc3ccc(F)cc3)nc2c1
NCI-H460
  growth at 100 µM: 0%
MCF7 [1]
  growth at 100 µM: 7%
SF-268 [2]
  growth at 100 µM: 0%
[3]
  GI50: 28.2 µM
  LC50: > 100 µM
  TGI: 81.3 µM
SR
  GI50: 35.5 µM
  LC50 (concentration giving 50% net cell death): > 100 µM
  TGI: > 100 µM
A549
  GI50: 13.5 µM
  LC50: 70.8 µM
  TGI: 30.9 µM
NCI-H23
  GI50: 19.1 µM
  LC50 (50% net cell kill concentration): 81.3 µM
  TGI: 39.8 µM
NCI-H322M
  GI50: 20.4 µM
  LC50: 70.8 µM
  TGI: 38 µM
COLO 205
  GI50: 21.9 µM
  LC50 (50% net cell kill): > 100 µM
  TGI: 47.9 µM
HCT-116
  GI50: 14.8 µM
  LC50 (concentration causing 50% net cell death): 55 µM
  TGI: 28.2 µM
SW-620
  GI50: 22.9 µM
  CC50: > 100 µM
  TGI: 50.1 µM
SF-268 [4]
  GI50: 17.8 µM
  LC50: 85.1 µM
  TGI: 38.9 µM
SF-295
  GI50: 13.8 µM
  LC50 (50% net cell kill): 64.6 µM
  TGI: 30.2 µM
SNB-19
  GI50: 20 µM
  LC50: 87.1 µM
  TGI: 41.7 µM
U-251
  GI50: 16.2 µM
  LC50 (50% net cell kill): 61.7 µM
U-251; read-out: pTGI (converted)
  TGI: 31.6 µM
LOX IMVI
  GI50: 22.9 µM
  LC50: 74.1 µM
LOX IMVI; read-out: pTGI (converted)
  TGI: 40.7 µM
SK-MEL-2
  GI50: 38 µM
  CC50: > 100 µM
  TGI: > 100 µM
SK-MEL-28
  GI50: 23.4 µM
  CC50: > 100 µM
  TGI: 53.7 µM
SK-MEL-5
  GI50: 15.5 µM
  CC50: 70.8 µM
  TGI: 33.1 µM
UACC-257
  GI50: 16.6 µM
  CC50: 60.3 µM
  TGI: 31.6 µM
IGROV-1
  GI50: 25.1 µM
  CC50: > 100 µM
  TGI: > 100 µM
OVCAR-5
  GI50: 19.1 µM
  CC50: > 100 µM
  TGI: 45.7 µM
OVCAR-8
  GI50: 16.6 µM
  CC50: 72.4 µM
  TGI: 34.7 µM
RXF 393
  GI50: > 100 µM
  CC50: > 100 µM
  TGI: > 100 µM
PC-3
  GI50: > 100 µM
  CC50: > 100 µM
  TGI: > 100 µM
DU-145
  GI50: > 100 µM
  CC50: > 100 µM
  TGI: > 100 µM
[5]
  GI50: 26.9 µM
  CC50: > 100 µM
  TGI: 61.7 µM
MDA-MB-435
  GI50: 16.2 µM
  CC50: 66.1 µM
  TGI: 33.1 µM
MCF7 [6]
  GI50: 20 µM
  CC50: > 100 µM
  TGI: 63.1 µM
